Test results reported in PubChem BioAssay.
Records with an inconclusive call do not appear. The source made the active and inactive calls.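 The calls were made as follows, unless noted: active = cell viability at or below a set limit in both duplicate runs, the limit being the all-compound median minus 4 SD (cut at about 23% in these data, passing the limit was not always enough); inconclusive = no clear call, values can overlap the other calls; inactive = the rest.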

Experiments:
[1] = OD615 S. cerevisiae growth inhibition, permissive medium, pilot counter-assay, permissive growth control for S. cerevisiae lifespan shortening project (AID 705;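 active = growth inhibition above 25% in both replicates, a cutoff set 3 SD above the mean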); details: OD615, 24 h, at 10 µM, stronger effect = higher value
Summary of the method: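 assay system = Saccharomyces cerevisiae strain carrying genetically modified DeaD replicative-lifespan system | technique = absorbance (optical density) at 615 nm | buffer or medium = permissive raffinose/galactose medium | timing = cells pre-grown 4 h, then 24 h compound exposure, 30 °C humidified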

[2] = Restrictive medium S. cerevisiae growth inhibition, OD615, pilot screen of yeast lifespan reduction project, restrictive growth control (AID 706;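 active = growth inhibition above a set limit, 3 SD over mean compound inhibition, in both replicates, cut at about 43% in these data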;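 also: modified DeaD lifespan yeast strain shifted to restrictive glucose medium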); details: OD615, 48 h, at 10 µM, stronger effect = higher value
Summary of the method: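 System: modified S. cerevisiae. Buffer or medium: CSMM-D glucose medium. Incubation: 4 h pre-growth plus 48 h compound exposure, 30 °C. Detection: absorbance (optical density) measured at 615 nm.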

[3] = viability gain of MRP-1-high H69AR cells under doxorubicin, pilot screen, MRP-1 activator project, CellTiter-Glo, duplicate (AID 807;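 active = viability increase at or above a cutoff of the median across tested compounds plus 3 SD, cut at about 8.5% in these data, passing the limit was not always enough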;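 also: compound pretreatment 18-22 h then 72 h combined with doxorubicin; 0% = doxorubicin alone and 100% = vehicle without doxorubicin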); details: H69AR viability with doxorubicin, CellTiter-Glo luminescence; at 10 µM; stronger effect = higher value
[4] = growth suppression of beta-catenin knockout HCT116, pilot screen, human colon tumor cells (AID 823); details: CellTiter-Glo, 60 h, at 10 µM, stronger effect = lower value;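 also: 0% = wells killed by 20 µM Hyamine and 100% = untreated DMSO cell wells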
[5] = growth suppression of PTEN-deleted HCT116, pilot screen, cell-based, HCT116 clonal line, CellTiter-Glo (AID 824;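 active = viability at or below 27.92% in each of two runs, the all-compound median minus 4 SD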;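 also: 0% = 20 µM Hyamine control and 100% = vehicle cell control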); details: 60 h, at 10 µM, stronger effect = lower value
[6] = inhibitors of the yeast RAM network, pilot screen, dse1pr::URA3 reporter, 5-FOA selection (AID 869;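 active = inhibition over a set limit, the all-compound mean plus 3 SD, in both replicate runs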;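 also: 0% = DMSO wells with no growth and 100% = 10 µM 1-NA-PP1 with full growth; RAM network block rescues cells from 5-FOA so hits raise OD615 growth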); details: S. cerevisiae dse1pr::URA3 5-FOA growth, OD615, 2 d; at 10 µM; stronger effect = higher value; strain carries analog-sensitive mutant Cbk1 kinase
[7] = RAM signaling pathway blockade in yeast – S. cerevisiae, Pdr1DBD-CYC8 efflux-inhibited sensitized strain, primary screen (AID 1298;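 active = RAM network inhibition above 8.4% in each of two replicates, 3 SD over the compound average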;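 also: 0% = DMSO untreated cells without growth and 100% = 10 µM 1-NA-PP1 full growth; higher means more yeast growth rescued from 5-FOA killing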); details: S. cerevisiae cbk1-as DSE1-URA3 strain, 5-FOA growth OD615, 2 d; at 50 µM; stronger effect = higher value

OCC1(C2=NOC(O)(C(F)(F)F)C2)CCCCC1 (configuration not stated)
inactive: growth inhibition [1] -7.57% | growth inhibition [2] -22.3% | viability increase [3] 1.19% | viability [4] 101% | viability [5] 101% | inhibition [6] 2.09% | RAM network inhibition [7] 3.18%

O=C(Cn1c(=O)oc2ccccc21)N1CCN(c2ccc(N3CCOCC3)nn2)CC1
inactive: growth inhibition [1] -0.78% | growth inhibition [2] -14% | viability increase [3] -2.65% | viability [4] 101% | viability [5] 101% | inhibition [6] 1.31% | RAM network inhibition [7] 2.63%

CCCn1c(C(O)c2ccc3c(c2)OCO3)nc2ccccc21 (configuration not stated)
inactive: growth inhibition [1] 1.37% | growth inhibition [2] -13.8% | viability increase [3] 0.23% | viability [4] 100% | viability [5] 102% | inhibition [6] 2.31% | RAM network inhibition [7] 0.88%

O=C1c2cccnc2C(=O)N1Cc1cccs1
inactive: growth inhibition [1] -1.61% | growth inhibition [2] -4.64% | viability increase [3] -0.5% | viability [4] 98.5% | viability [5] 102% | inhibition [6] 1.4% | RAM network inhibition [7] 0.21%

O=C(C1CC(c2ccc(F)cc2)=NO1)N1CCc2ccccc2C1 (configuration not stated)
inactive: growth inhibition [1] 1.34% | growth inhibition [2] -7.89% | viability increase [3] 0.59% | viability [4] 101% | viability [5] 99.5% | inhibition [6] 1.91% | RAM network inhibition [7] 7.63%

CCCNc1nc2c(c(=O)n(C)c(=O)n2C)n1Cc1ccc(F)cc1
inactive: growth inhibition [1] -3.24% | growth inhibition [2] -4.52% | viability increase [3] -1.45% | viability [4] 78.8% | viability [5] 79.1% | inhibition [6] 0.88% | RAM network inhibition [7] 3.07%

CCC(=O)NCCn1c(C)cc2ccccc21
inactive: growth inhibition [1] 8.84% | growth inhibition [2] 11.4% | viability increase [3] -0.96% | viability [4] 104% | viability [5] 92% | inhibition [6] 1.91% | RAM network inhibition [7] -0.46%

O=C(Cn1c(=O)sc2ccccc21)Nc1ccccc1C(=O)O
inactive: growth inhibition [1] -3.71% | growth inhibition [2] 0.435% | viability increase [3] 1.36% | viability [4] 102% | viability [5] 96.7% | inhibition [6] 3.53% | RAM network inhibition [7] 2.02%

CCOc1ccccc1-c1nc(C(N)=O)c2[nH]c(=O)n(-c3ccc(F)cc3)c2n1
inactive: growth inhibition [1] -8.26% | growth inhibition [2] -0.005% | viability increase [3] -4.08% | viability [4] 90.2% | viability [5] 83.9% | inhibition [6] 0.93% | RAM network inhibition [7] -0.71%

CCCCn1c(NC(=O)c2ccccc2)nc2ccccc21
active: viability [4] 22.1% | viability [5] 18.3%
inactive: growth inhibition [1] 8.39% | growth inhibition [2] -7.56% | viability increase [3] -3.95% | inhibition [6] -0.145% | RAM network inhibition [7] 3.88%

c1ccc(N2CCN(C3CCSC3)CC2)cc1 (configuration not stated)
inactive: growth inhibition [1] -20.2% | growth inhibition [2] -15.7% | viability increase [3] 1.11% | viability [4] 96% | viability [5] 94.3% | inhibition [6] 1.05% | RAM network inhibition [7] -1.2%

COc1ccc(Nc2nnc(Cc3ccccc3)c(=O)[nH]2)c(OC)c1
inactive: growth inhibition [1] -23.5% | growth inhibition [2] -17.1% | viability increase [3] 0.58% | viability [4] 93.5% | viability [5] 92.7% | inhibition [6] 1.52% | RAM network inhibition [7] 3.16%

CN1CCN(c2nc3c(c(=O)n(C)c(=O)n3C)n2CCSc2nc3ccccc3s2)CC1
inactive: growth inhibition [1] -5.4% | growth inhibition [2] -16.2% | viability increase [3] -3.94% | viability [4] 100% | viability [5] 96.1% | inhibition [6] 1.37% | RAM network inhibition [7] 3.29%

COC(=O)c1ccccc1NC(=O)Cn1cc2c(n1)CCC(C)C2 (configuration not stated)
inactive: growth inhibition [1] 0.34% | growth inhibition [2] -0.81% | viability increase [3] -0.23% | viability [4] 92.9% | viability [5] 87.9% | inhibition [6] 1.79% | RAM network inhibition [7] 3.66%

CN=C1SC(CC(=O)Nc2ccccc2F)C(=O)N1C (configuration not stated)
inactive: growth inhibition [1] 0.635% | growth inhibition [2] 0.465% | viability increase [3] -0.48% | viability [4] 112% | viability [5] 98.9% | inhibition [6] 1.99% | RAM network inhibition [7] 1.28%

Cc1ccc(-c2noc(CSc3nnnn3-c3ccccc3)n2)cc1
inactive: growth inhibition [1] -16.9% | growth inhibition [2] 9.4% | viability increase [3] 2.8% | viability [4] 88.1% | viability [5] 97.8% | inhibition [6] 1.95% | RAM network inhibition [7] 7.44%

CCOc1cc(/C=N/n2cnnc2)ccc1OCC(=O)Nc1ccccc1OC
inactive: growth inhibition [1] 0.995% | growth inhibition [2] 0.62% | viability increase [3] -1.37% | viability [4] 101% | viability [5] 95.7% | inhibition [6] 1.91% | RAM network inhibition [7] 2.52%

CCN(CC)S(=O)(=O)c1ccc2c3c(cccc13)C(=O)N2
inactive: growth inhibition [1] -12.1% | growth inhibition [2] -11.4% | viability increase [3] -4.61% | viability [4] 97.1% | viability [5] 96.8% | inhibition [6] 2.06% | RAM network inhibition [7] 4.63%

Cn1ccnc1SCC(=O)Nc1cccc(C(F)(F)F)c1
inactive: growth inhibition [1] 0.76% | growth inhibition [2] 10.5% | viability increase [3] -4.88% | viability [4] 96.4% | viability [5] 96.8% | inhibition [6] 0.71% | RAM network inhibition [7] 4.72%

CCOc1ccc(N(CC(=O)NC(C)(C)C)S(=O)(=O)c2c(C)noc2C)cc1
inactive: growth inhibition [1] -19.9% | growth inhibition [2] -9.45% | viability increase [3] -4.94% | viability [4] 81.5% | viability [5] 81.8% | inhibition [6] 0.36% | RAM network inhibition [7] -1%

CSCC[C@@H](C(=O)O)N1Cc2ccccc2C1=O
inactive: growth inhibition [1] 7.93% | growth inhibition [2] 6.17% | viability increase [3] 0% | viability [4] 105% | viability [5] 103% | inhibition [6] 1.69% | RAM network inhibition [7] -0.16%

COc1cccc(NC(=O)c2ccncc2)c1
inactive: growth inhibition [1] -9.44% | growth inhibition [2] -11% | viability increase [3] -3.81% | viability [4] 94.3% | viability [5] 100% | inhibition [6] 1.18% | RAM network inhibition [7] 4.2%

O=C(c1cnn2ccccc12)N1CCc2ccccc21
inactive: growth inhibition [1] 0.67% | growth inhibition [2] -5.48% | viability increase [3] -2.13% | viability [4] 97.9% | viability [5] 91.9% | inhibition [6] 1.33% | RAM network inhibition [7] 1.54%

CCCCC(=O)Nc1nc(C)c(C(C)=O)s1
inactive: growth inhibition [1] -13.3% | growth inhibition [2] -2.2% | viability increase [3] 0.48% | viability [4] 98.8% | viability [5] 88.7% | inhibition [6] 1.14% | RAM network inhibition [7] -1%

COc1ccc(-n2c(Cc3cccn3C)nnc2SCC(=O)NC2CCCC2)cc1
inactive: growth inhibition [1] -6.13% | growth inhibition [2] 5.99% | viability increase [3] 0.53% | viability [4] 94.1% | viability [5] 92.4% | inhibition [6] 0.835% | RAM network inhibition [7] 3.89%

O=C(O)[C@H](Cc1ccccc1)N1Cc2ccccc2C1=O
inactive: growth inhibition [1] -4.39% | growth inhibition [2] -15% | viability increase [3] -2.35% | viability [4] 95.3% | viability [5] 97.4% | inhibition [6] 1.4% | RAM network inhibition [7] 1.15%

C=C(C)CSc1nc2c(c(=O)[nH]c(=O)n2C)n1CCC(C)C
inactive: growth inhibition [1] -17.9% | growth inhibition [2] -22.9% | viability increase [3] -2.5% | viability [4] 80.8% | viability [5] 80.9% | inhibition [6] 1.38% | RAM network inhibition [7] 1.85%

N=c1c2c(n(Cc3ccc(F)cc3)c3c1CCC3)CCC2
inactive: growth inhibition [1] -12.2% | growth inhibition [2] -14.7% | viability increase [3] -0.55% | viability [4] 34.5% | viability [5] 38.9% | inhibition [6] 0.8% | RAM network inhibition [7] 0.77%

CCN1CCN(C(=O)c2cc3c(=O)oc4ccc(C)cc4c3s2)CC1
inactive: growth inhibition [1] -12.6% | growth inhibition [2] -16.2% | viability increase [3] -2.18% | viability [4] 102% | viability [5] 93.7% | inhibition [6] 0.905% | RAM network inhibition [7] 1.3%

Cc1noc(NS(=O)(=O)c2ccc(NC(=O)COc3ccc(Cl)cc3Cl)cc2)c1C
inactive: growth inhibition [1] -2.93% | growth inhibition [2] 10.8% | viability increase [3] -0.49% | viability [4] 100% | viability [5] 98.6% | inhibition [6] 2.39% | RAM network inhibition [7] 7.51%

O=C(NC1CCCCCC1)C1CCN(S(=O)(=O)c2cccc3cccnc23)CC1
inactive: growth inhibition [1] 8.96% | growth inhibition [2] 6.42% | viability increase [3] 2.08% | viability [4] 99.5% | viability [5] 105% | inhibition [6] -0.605% | RAM network inhibition [7] 1.35%

COc1ccc(S(=O)(=O)Cc2ccc(C(=O)N3CCN(C(=O)c4ccco4)CC3)o2)cc1
inactive: growth inhibition [1] 0.785% | growth inhibition [2] 1.27% | viability increase [3] -2.09% | viability [4] 92.8% | viability [5] 100% | inhibition [6] 2.06% | RAM network inhibition [7] 3.94%

Cc1ccc(-c2noc(CSc3nnnn3C3CCCCC3)n2)cc1
inactive: growth inhibition [1] -16.1% | growth inhibition [2] -13.6% | viability increase [3] -1.39% | viability [4] 89.8% | viability [5] 84% | inhibition [6] 0.525% | RAM network inhibition [7] 5.16%

Cn1nnnc1SCC(=O)c1ccco1
inactive: growth inhibition [1] -7.91% | growth inhibition [2] -1% | viability increase [3] -3.23% | viability [4] 103% | viability [5] 105% | inhibition [6] 1.83% | RAM network inhibition [7] -0.17%

CCOc1ccc(C2CC(c3ccc(CC)cc3)Nc3nc(N)nn32)cc1 (configuration not stated)
inactive: growth inhibition [1] 13.7% | growth inhibition [2] 21.5% | viability increase [3] 5.61% | viability [4] 97.5% | viability [5] 90.2% | inhibition [6] 0.69% | RAM network inhibition [7] 8.15%

C#CCn1c(=NC(=O)c2cccs2)sc2cccc(OC)c21
inactive: growth inhibition [1] -11.2% | growth inhibition [2] -16.3% | viability increase [3] -3.51% | viability [4] 79.6% | viability [5] 73.9% | inhibition [6] 3.34% | RAM network inhibition [7] 7.2%
